Converted amounts (≈) assume the structure as drawn. The source made the active and inactive calls. The calls are words filed in the database; no cut-off is given here.
What was measured:
Mus musculus [1] = test: Anticonvulsant activity in CF1 mouse assessed as inhibition of maximal electroshock-induced seizures at 30 mg/kg, ip after 0.5 hrs; assay type: functional, organism-based; parameters: dose 30 mg/kg
How it was run: (§1)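 Male albino CF#1 mice (18–25.5 g), compound suspended in 0.5% methylcellulose, given ip 0.5 h or 4 h before test. Eyes treated with 0.5% tetracaine HCl in saline; corneal-type MES at 60 Hz, 50 mA for 0.2 s; protection scored as animals protected/tested.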

Mus musculus [2] = test: Anticonvulsant activity in CF1 mouse assessed as inhibition of maximal electroshock-induced seizures at 100 mg/kg, ip after 0.5 hrs; assay type: functional, organism-based; parameters: dose 100 mg/kg; how it was run: as §1
Mus musculus [3] = test: Anticonvulsant activity in CF1 mouse assessed as inhibition of maximal electroshock-induced seizures at 300 mg/kg, ip after 0.5 hrs; assay type: functional, organism-based; parameters: dose 300 mg/kg; how it was run: as §1
Mus musculus [4] = test: Anticonvulsant activity in CF1 mouse assessed as inhibition of maximal electroshock-induced seizures at 30 mg/kg, ip after 4 hrs; assay type: functional, organism-based; parameters: dose 30 mg/kg; how it was run: as §1
Mus musculus [5] = test: Anticonvulsant activity in CF1 mouse assessed as inhibition of maximal electroshock-induced seizures at 100 mg/kg, ip after 4 hrs; assay type: functional, organism-based; parameters: dose 100 mg/kg; how it was run: as §1
Mus musculus [6] = test: Anticonvulsant activity in CF1 mouse assessed as inhibition of maximal electroshock-induced seizures at 300 mg/kg, ip after 4 hrs; assay type: functional, organism-based; parameters: dose 300 mg/kg; how it was run: as §1
Mus musculus [7] = test: Neurotoxicity in CF1 mouse at 30 mg/kg, ip after 0.5 hrs by rotarod test; assay type: toxicity, organism-based; parameters: dose 30 mg/kg, route intraperitoneal; conditions: in vivo
How it was run: (§2)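 Male albino CF#1 mice (18–25.5 g) dosed ip with compound suspended in 0.5% methylcellulose, 0.5 h or 4 h before testing; neurotoxicity assessed by rotarod, scored as number toxic/number tested.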

Mus musculus [8] = test: Neurotoxicity in CF1 mouse at 300 mg/kg, ip after 0.5 hrs by rotarod test; assay type: toxicity, organism-based; parameters: dose 300 mg/kg, route intraperitoneal; conditions: in vivo; how it was run: as §2
Mus musculus [9] = test: Neurotoxicity in CF1 mouse at 30 mg/kg, ip after 4 hrs by rotarod test; assay type: toxicity, organism-based; parameters: dose 30 mg/kg, route intraperitoneal; conditions: in vivo; how it was run: as §2
Mus musculus [10] = test: Neurotoxicity in CF1 mouse at 100 mg/kg, ip after 4 hrs by rotarod test; assay type: toxicity, organism-based; parameters: dose 100 mg/kg, route intraperitoneal; conditions: in vivo; how it was run: as §2
Mus musculus [11] = test: Neurotoxicity in CF1 mouse at 300 mg/kg, ip after 4 hrs by rotarod test; assay type: toxicity, organism-based; parameters: dose 300 mg/kg, route intraperitoneal; conditions: in vivo; how it was run: as §2
Staphylococcus aureus = test: Antibacterial activity against Staphylococcus aureus ATCC 25923 after 24 hrs by broth microdilution method; assay type: functional; conditions: ATCC 25923, 24 h
How it was run: (§3)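 Broth microdilution in Mueller Hinton broth; compound stocks in DMSO, diluted into test medium. Plates incubated at 35 °C and read visually after 24 h. MIC taken as lowest concentration preventing visible growth. Ampicillin reference.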

Enterococcus faecalis = test: Antibacterial activity against Enterococcus faecalis ATCC 29212 after 24 hrs by broth microdilution method; assay type: functional; conditions: ATCC 29212, 24 h; how it was run: as §3
Escherichia coli = test: Antibacterial activity against Escherichia coli ATCC 25922 after 24 hrs by broth microdilution method; assay type: functional; conditions: ATCC 25922, 24 h; how it was run: as §3
Pseudomonas aeruginosa = test: Antibacterial activity against Pseudomonas aeruginosa ATCC 27853 after 24 hrs by broth microdilution method; assay type: functional; conditions: ATCC 27853, 24 h; how it was run: as §3
Pichia kudriavzevii = test: Antifungal activity against Candida krusei ATCC 6258 after 48 hrs by broth microdilution method; assay type: functional; conditions: ATCC 6258, 48 h
Candida parapsilosis = test: Antifungal activity against Candida parapsilosis ATCC 22019 after 48 hrs by broth microdilution method; assay type: functional; conditions: Lodderomyces parapsilosis, ATCC 22019, 48 h
Mus musculus [12] = test: Neurotoxicity in CF1 mouse at 100 mg/kg, ip after 0.5 hrs by rotarod test; assay type: toxicity, organism-based; parameters: dose 100 mg/kg, route intraperitoneal; conditions: in vivo; how it was run: as §2

Compound | inhibition (Mus musculus [1]) | inhibition (Mus musculus [2]) | inhibition (Mus musculus [3]) | inhibition (Mus musculus [4]) | inhibition (Mus musculus [5]) | inhibition (Mus musculus [6]) | Activity (Mus musculus [7]) | Activity (Mus musculus [8]) | Activity (Mus musculus [9]) | Activity (Mus musculus [10]) | Activity (Mus musculus [11]) | MIC (Staphylococcus aureus) [mg/L] | MIC (Enterococcus faecalis) [mg/L] | MIC (Escherichia coli) [mg/L] | MIC (Pseudomonas aeruginosa) [mg/L] | MIC (Pichia kudriavzevii) [mg/L] | MIC (Candida parapsilosis) [mg/L] | Activity (Mus musculus [12])
CC(OC(=O)CCCNC(=O)OC(C)(C)C)c1ccc2ccccc2c1 (configuration not stated) | inactive | inactive | inactive | inactive | inactive | inactive | Non-toxic | Non-toxic | Non-toxic | Non-toxic | Non-toxic |  |  |  |  |  |  | 
CC(C)(C)OC(=O)NCCCC(=O)OC(Cn1ccnc1)c1ccc2ccccc2c1 (configuration not stated) | inactive | Active | Active | inactive | inactive | Active | Non-toxic |  | Non-toxic | Non-toxic | Non-toxic | 16 (≈ 37.8 µM) | 128 (≈ 302 µM) | > 1020 | > 1020 | > 1020 | > 1020 | 
CCCC(CCC)C(=O)OC(C)c1ccc2ccccc2c1 (configuration not stated) | inactive | inactive | inactive | inactive | inactive | inactive | Non-toxic | Non-toxic | Non-toxic | Non-toxic | Non-toxic |  |  |  |  |  |  | Non-toxic
Oc1c(C(O)Cn2ccnc2)ccc2ccccc12 (configuration not stated) | inactive | inactive | inactive | inactive | inactive | inactive | Non-toxic |  | Non-toxic | Non-toxic | Non-toxic | 512 (≈ 2010 µM) | 256 (≈ 1010 µM) | > 1020 | > 1020 | 512 (≈ 2010 µM) | 512 (≈ 2010 µM) | Non-toxic
CC(C)CC(=O)OC(C)c1ccc2ccccc2c1 (configuration not stated) | inactive | inactive | inactive | inactive | inactive | inactive | Non-toxic | Non-toxic | Non-toxic | Non-toxic | Non-toxic |  |  |  |  |  |  | Non-toxic
O=C(Cn1ccnc1)c1ccc2ccccc2c1O | inactive | inactive | Active | inactive | inactive | Active | Non-toxic |  | Non-toxic | Non-toxic | Non-toxic | 64 (≈ 254 µM) | 64 (≈ 254 µM) | 1020 (≈ 4060 µM) | > 1020 | 64 (≈ 254 µM) | 32 (≈ 127 µM) | Non-toxic
OC(Cn1cncn1)(Cn1cncn1)c1ccc(F)cc1F [FLUCONAZOLE] |  |  |  |  |  |  |  |  |  |  |  |  |  |  |  | 64 (≈ 209 µM) | 8 (≈ 26.1 µM) | 

Source: ChEMBL document CHEMBL1156239, “Synthesis, anticonvulsant and antimicrobial activities of some new 2-acetylnaphthalene derivatives” (Bioorg Med Chem, 2010)
